Laboratory results taken from PMC5819740 (ACS chemical biology, 2017).
Where two headings read alike, the source gives them in different places.

Legend:
[1] = molecular target: T1, EcDHFR (Escherichia coli, UniProt P0ABQ4); assay: biochemical; format: biochemical; details: for Inhibition of EcDHFR activity in single-concentration initial screen: 1mM inhibitor (Fig 2A legend)
[2] = molecular target: T1, EcDHFR; format: binding; details: thermal shift at single concentration of 0.5 mM small molecule, 5μM EcDHFR
[3] = molecular target: T1, EcDHFR; format: biochemical; details: lower substrate, global non-linear fits
[4] = molecular target: EcDHFR L28R mutant; assay: DHFR inhibition assay on drug-resistant single mutant; format: biochemical, Escherichia coli; details: L28R mutant vs wild-type
Procedure, shortened: (§1)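 Purified recombinant E. coli DHFR (wild-type, or L28R, A26T/L28R, P21L/L28R mutants) in 100mM HEPES pH 7.3 at ~22 °C with 60 μM NADPH, 50 μM H2F and varied test compound; wild-type enzyme at 16.7nM. Reactions were enzyme-started, and NADPH consumption was followed at 340 nm for 100 s (initial rates, <5% product), corrected for non-enzymatic NADPH loss. Run in duplicate; IC50 fitted to y = 100%/[1+(I/IC50)].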

[5] = molecular target: EcDHFR A26T/L28R mutant; assay: DHFR inhibition assay on drug-resistant double mutant; format: biochemical, Escherichia coli; details: A26T/L28R mutant vs wild-type
Procedure, shortened: as §1

[6] = molecular target: EcDHFR P21L/L28R mutant; assay: as above; format: biochemical, Escherichia coli; details: P21L/L28R mutant vs wild-type
Procedure, shortened: as §1

[7] = molecular target: T1, EcDHFR; details: cited from earlier work
[8] = Insolubility limit in growth assay medium; details: 30 °C, aqueous buffer, kinetic from dmso stock
[9] = system: E. coli cultures; assay: Rescue of growth by metabolic complement folAmix; format: cell-based; details: M9-media supplemented with folAmix; different resveratrol concentrations
[10] = system: Escherichia coli; details: read-out: estimated IC50 (antibacterial activity); cited from earlier work
[11] = system: E. coli strain with chromosomal folA replaced by mutant L28R; details: cited from earlier work
[12] = 60μM NADPH, 50μM H2F, 100mM HEPES pH 7.3, 16.7nM EcDHFR, ± S.E.
[13] = substrate H2F, saturating NADPH

T1 sequence (P0ABQ4 whole entry): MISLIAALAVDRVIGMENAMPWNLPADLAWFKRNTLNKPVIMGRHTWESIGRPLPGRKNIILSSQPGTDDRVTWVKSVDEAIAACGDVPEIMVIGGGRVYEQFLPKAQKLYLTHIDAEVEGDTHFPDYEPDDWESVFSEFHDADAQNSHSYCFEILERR

For `O=S(=O)(O)c1cc(N=C=S)ccc1C=Cc1ccc(N=C=S)cc1S(=O)(=O)O` [DIDS], which IC50 [1, 12] is on record?
The IC50 was 51 ± 1.7 µM.

And the “Inhibition of EcDHFR activity in single-concentration initial screen” value (from here on “Inhibition of EcDHFR activity”) [1]?
The value was “showed inhibition”.

What does the source list for `O=[N+]([O-])c1ccc(/C=C/c2ccc([N+](=O)[O-])cc2S(=O)(=O)O)c(S(=O)(=O)O)c1` [DNDS, dinitro disulfonic acid]?
IC50 [1, 12]: 45.3 ± 10.1 µM; Inhibition of EcDHFR activity in single-concentration initial screen [1]: showed inhibition; ΔTm [2]: 1.9 °C

Which results are given for `Nc1ccc(C=Cc2ccc(N)cc2S(=O)(=O)O)c(S(=O)(=O)O)c1` [flavonic acid]?
IC50 [1, 12]: 36.7 ± 3.1 µM; Inhibition of EcDHFR activity in single-concentration initial screen [1]: showed inhibition; αKi [3, 13]: 76.25 ± 6.82 µM

Which IC50 [1] does the source give for `COc1ccc(CC(=O)c2ccc(O)cc2O)cc1` [ononetin] here?
The IC50 was 83.4 ± 1.1 µM.

And the Ki [1]?
Its Ki is 83.4 µM.

What about the “Inhibition of EcDHFR activity” value [1] of the same compound?
Its value is “inhibits the enzyme”.

What about the “Inhibition Mechanism” value ([3]; NADPH titrated at saturating H2F) of the same compound?
The value was “uncompetitive inhibition”.

And the αKi [3, 13]?
Its αKi is 111.2 ± 12.37 µM.

And the αKi ([3]; substrate NADPH, saturating H2F)?
The αKi was 113.2 ± 13.1 µM.

What about the “IC50 curve compared with wild-type enzyme” value [4] of the same compound?
The value was “superimposable”.

What about the “IC50 curve compared with wild-type enzyme” value [5] of the same compound?
The value was “superimposable”.

And the “IC50 curve compared with wild-type enzyme” value [6]?
The value was “superimposable”.

What about the “Binding to EcDHFR by DSF” value [7] of the same compound?
Its value is “showed binding to EcDHFR”.

With `Oc1cc(O)cc(/C=C/c2ccc(O)cc2O)c1` [oxyresveratrol] as the compound, how does the solubility [8] read?
The solubility was no more than 250 µM.

Which IC50 [1] does the source give for `Oc1ccc(/C=C/c2cc(O)cc(O)c2)cc1` [resveratrol] here?
The IC50 was 95.7 ± 3 µM.

And the Ki [1]?
Its Ki is 95.7 µM.

And the “Inhibition of EcDHFR activity” value [1]?
The value was “showed inhibition”.

What about the αKi [3, 13] of the same compound?
Its αKi is 88.30 ± 6.02 µM.

And the “IC50 curve compared with wild-type enzyme” value [4]?
Its value is “superimposable”.

What about the “IC50 curve compared with wild-type enzyme” value [5] of the same compound?
The value was “superimposable”.

What about the “IC50 curve compared with wild-type enzyme” value [6] of the same compound?
The value was “superimposable”.

What about the “Effect of folAmix on growth of inhibited cells” value [9] of the same compound?
Its value is “fully restores growth”.

And the IC50 [10]?
The IC50 was 250 µM.

And the solubility [8]?
The solubility was no more than 250 µM.

With `COc1cc(Cc2cnc(N)nc2N)cc(OC)c1OC` [trimethoprim] as the compound, how does the “Increase in resistance conferred by L28R variant” value [11] read?
The value was “approximately 50 fold”.
